Only a selection was taken, and hits are over-represented in it overall.
INS-1E rescue: INS-1E beta cell protection from cytokine death; INS-1E cytokine-induced death, ATP luminescence, 48 h; normalised: neutral wells 0, positive control 100; protection from cytokine-induced ATP loss, % at 10 µM; hit rate 0.1% among 20,000; AID 488910;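 active = mean replicate protection from cytokine-induced ATP loss at least 50% and at least 75% of replicates each reaching 50%; inconclusive = meets only one of the two criteria, mean or replicate share; inactive = fails both the mean and replicate share criteria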
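assay system = INS-1E rat insulinoma cells | amount = 8000 cells per well | medium = phenol-red-free RPMI with 5% fetal bovine serum | doses = one compound concentration, pin transfer | timing = 48 h cytokine plus compound treatment, 10 min reagent incubation | also added = IL-1β, TNF-α and IFN-γ cytokine mix | signal = CellTiter-Glo luminescence measuring cellular ATP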
A1 apoptosis 2: compounds inhibiting A1, read as caspase activation; MEF A1-2A-BIM cells, caspase-Glo luminescence, 3 h; percent of clofoctol response, DMSO zero; caspase activation, % (concentration not given with the values); 24,000 tested, under 10 active; in the data active = caspase activation above about 5.9%; inconclusive = no clear call, values can overlap the other calls; inactive = below about 2.2%
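System: mouse embryonic fibroblasts co-expressing A1 and BIM (A1-2A-BIM), primed for A1 dependence; amount: 2500 cells/well; doses: 50 nL pinned compound; schedule: cells settled overnight, compound exposure 3 h at 37 °C, 5% CO2; detection: Caspase-Glo 3/7 luminescence, 1 h at room temperature; read-out: Caspase-3/7 activation, seen as rise in luminescence signal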
T cruzi HTS: intracellular Trypanosoma cruzi inhibition | AID 651903 | intracellular Trypanosoma cruzi in host cells, plate reader | activity score (inhibition), % at 5.01 µM | hit rate 4.9% among 22,000; in the data active = activity score above about 55%; inconclusive = no clear call, values can overlap the other calls;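 also: parasites and compound incubated about four days before reading; 0% = median of neutral control wells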
* = called active by the depositor; ? = inconclusive; / = no result shown.

SMILES | INS-1E rescue | A1 apoptosis 2 | T cruzi HTS
O=C(N1CCCCC1)[C@@]1(Cc2ccccc2)N=C(c2ccc(OCCCO)cc2)O[C@H]1c1ccccc1 | / | -1 | /
C[C@@H]1CN([C@H](C)CO)C(=O)c2cccc(NC(=O)CCCCCC(=O)Nc3ccccc3N)c2O[C@@H]1CN(C)CC1CC1 | -9 | 0 | -19
C[C@H](CO)N1C[C@H](C)[C@H](CN(C)C)Oc2ncc(-c3ccc(F)cc3)cc2C1=O | / | 0 | 65*
COc1ccccc1NC(=O)N(C)C[C@@H]1OCc2cn(nn2)CCCC(=O)N([C@@H](C)CO)C[C@@H]1C | / | / | -28
C[C@H]1CCCCO[C@H](CN(C)Cc2ccc(Cl)c(Cl)c2)[C@@H](C)CN([C@@H](C)CO)C(=O)c2cc(NS(=O)(=O)c3ccc(F)cc3)ccc2O1 | / | -1 | /
C[C@@H]1CN([C@H](C)CO)C(=O)c2cccc(NC(=O)c3ccncc3)c2O[C@@H]1CN(C)Cc1ccc(Cl)c(Cl)c1 | -7 | -1 | 76*
C[C@H]1CN([C@@H](C)CO)C(=O)Cc2cc(NC(=O)Nc3cccc4ccccc34)ccc2O[C@@H]1CN(C)Cc1ccc2c(c1)OCO2 | -22 | 0 | 64*
C[C@@H]1CN([C@H](C)CO)C(=O)Cc2cc(NC(=O)CCC(F)(F)F)ccc2O[C@H]1CN(C)Cc1ccc(C(F)(F)F)cc1 | -7 | / | 49
C[C@@H]1CN([C@H](C)CO)C(=O)c2cccc(NS(=O)(=O)c3ccccc3)c2O[C@@H]1CN(C)Cc1ccc(C(=O)Nc2ccccc2N)cc1 | 11 | / | 75*
C[C@@H]1CN([C@H](C)CO)C(=O)Cc2cc(NC(=O)Nc3ccccc3)ccc2O[C@@H]1CN(C)Cc1ccc(Oc2ccccc2)cc1 | -69 | 2 | 72*
C[C@@H]1CN([C@H](C)CO)C(=O)Cc2cc(N(C)C)ccc2O[C@@H]1CN(C)Cc1ccc2c(c1)OCO2 | -7 | / | -23
Cc1noc(C)c1S(=O)(=O)Nc1ccc2c(c1)C(=O)N([C@H](C)CO)C[C@H](C)[C@@H](CN(C)C(=O)Nc1ccc(C(F)(F)F)cc1)OCCCC[C@@H](C)O2 | 2 | / | 58*
O=C(N/N=C/c1ccc(C(F)(F)F)cc1)c1ccccn1 | 1 | -11 | -11
C[C@H](CO)N1C[C@H](C)[C@H](CN(C)Cc2cccc(C(F)(F)F)c2)Oc2ncc(C#Cc3ccccc3)cc2C1=O | / | 1 | 84*
COC(=O)CCCCCCC(=O)N/N=C/c1cc(Br)cc(OC)c1O | 32 | 0 | 26
C[C@H]1CN([C@@H](C)CO)C(=O)c2cccc(NC(=O)c3ccncc3)c2O[C@@H]1CN(C)CC1CCCCC1 | -16 | 0 | 86*
C[C@H](CO)N1C[C@H](C)[C@H](CN(C)Cc2ccc(C(=O)Nc3ccccc3N)cc2)Oc2c(NC(=O)c3ccncc3)cccc2C1=O | -4 | 2 | -27
CN(C)CCCOc1ccc(/C=N/NC(=O)CCCCCCC(=O)Nc2ccccc2O)cc1 | -3 | / | 87*
C[C@@H]1CN([C@H](C)CO)C(=O)Cc2cc(NC(=O)Nc3ccc(F)cc3)ccc2O[C@H]1CN(C)Cc1ccc(C(=O)Nc2ccccc2N)cc1 | 1 | / | 33
C[C@H](CO)N1C[C@H](C)[C@@H](CN(C)S(=O)(=O)c2ccc(-c3ccccc3)cc2)OCc2cnnn2CCCC1=O | / | 1 | 80*
Brc1ccc2nc(N3CCCCCC3)nc(NC3CCN(Cc4ccccc4)CC3)c2c1 | / | 0 | /
C[C@H](CO)N1C[C@H](C)[C@@H](CN(C)Cc2ccc(Oc3ccccc3)cc2)Oc2ccc(NC(=O)Cc3cn(C)c4ccccc34)cc2CC1=O | / | -1 | /
COc1ccc(CN(C)C[C@H]2Oc3ccc(NS(=O)(=O)c4ccc(OC)cc4)cc3CC(=O)N([C@H](C)CO)C[C@H]2C)cc1 | 3 | 0 | 64*
C[C@@H]1CN([C@H](C)CO)C(=O)Cc2cc(NC(=O)c3ccncc3)ccc2O[C@H]1CN(C)Cc1ccc(C(=O)Nc2ccccc2N)cc1 | -22 | 0 | 20
O=C(O)CCCCCCC(=O)N/N=C/C1CCCCC1 | 15 | 1 | -25
SMILES | INS-1E rescue | A1 apoptosis 2 | T cruzi HTS
C[C@H](CO)N1C[C@H](C)[C@H](CN(C)Cc2ccc(C(F)(F)F)cc2)Oc2ccc(NC(=O)Cc3ccccc3)cc2CC1=O | 6 | 0 | ?
Cc1noc(C)c1S(=O)(=O)Nc1cccc2c1O[C@@H](CN(C)Cc1ccc(C(=O)Nc3ccccc3N)cc1)[C@@H](C)CN([C@@H](C)CO)C2=O | -17 | -1 | 66*
C[C@@H]1CN([C@@H](C)CO)C(=O)Cc2cc(NC(=O)Nc3ccc4c(c3)OCO4)ccc2O[C@@H]1CN(C)Cc1ccc(C(=O)Nc2ccccc2N)cc1 | -15 | 0 | 67*
Cc1ccc(S(=O)(=O)Nc2ccc3c(c2)CC(=O)N([C@@H](C)CO)C[C@H](C)[C@H](CN(C)Cc2ccc(Oc4ccccc4)cc2)O3)cc1 | -36 | / | 17
C=C(C)[C@@H]1CC=C(/C=N/NC(=O)CCCCCC(=O)O)CC1 | 5 | -1 | -14
C[C@@H]1CCCCO[C@@H](CN(C)Cc2ccc(C(F)(F)F)cc2)[C@H](C)CN([C@@H](C)CO)C(=O)c2cc(NC(=O)Cc3ccccc3)ccc2O1 | / | -1 | /
C[C@H](CO)N1C[C@H](C)[C@@H](CN(C)CC2CCCCC2)Oc2c(NC(=O)NC3CCCCC3)cccc2C1=O | -13 | / | 23
C[C@H]1CN([C@@H](C)CO)C(=O)c2cccc(NC(=O)c3nc4ccccc4s3)c2O[C@@H]1CN(C)C(=O)Nc1ccc(C(F)(F)F)cc1 | -12 | / | 74*
O=C(CCCCC(=O)N/N=C/c1cc(O)ccc1O)NO | 41 | 0 | 13
C/C=C\C=C/C1OC(O)(C(CC)C(=O)NC/C=C\C=C(\C)C(OC)C(C)C2OC(\C=C/C=C\C=C(\C)C(=O)c3c(O)cc[nH]c3=O)C(O)C2O)C(O)C(O)C1(C)C (stereo not given) | / | 0 | /
C[C@@H]1CN([C@@H](C)CO)C(=O)c2cccc(NC(=O)c3nc4ccccc4s3)c2O[C@H]1CN(C)Cc1ccc(-c2ccccc2)cc1 | -32 | / | 71*
C[C@@H]1CN([C@H](C)CO)C(=O)c2cc(NS(=O)(=O)c3ccc(F)cc3)ccc2O[C@H]1CN(C)Cc1ccc(Cl)c(Cl)c1 | -11 | / | 7
C[C@H]1CN([C@@H](C)CO)C(=O)Cc2cc(NC(=O)Nc3ccc(C(F)(F)F)cc3)ccc2O[C@@H]1CN(C)Cc1ccc(C(=O)O)cc1 | 5 | / | -27
CN(C)CCCOc1ccc(/C=N/NC(=O)CCCCC(=O)NO)cc1 | -8 | 1 | 30
C[C@@H]1CN([C@H](C)CO)C(=O)Cc2cc(NS(=O)(=O)c3ccc(F)cc3)ccc2O[C@@H]1CN(C)Cc1ccc(Oc2ccccc2)cc1 | -32 | 0 | 69*
O=C(CCCCCCC(=O)Nc1ccccc1O)N/N=C\c1ccc2ccccc2n1 | 4 | 0 | 12
O=C(N/N=C/C[P+](c1ccccc1)(c1ccccc1)c1ccccc1)c1ccccc1O | 3 | 0 | 45
C[C@@H]1CN([C@H](C)CO)C(=O)Cc2cc(NC(=O)Cc3ccccc3)ccc2O[C@H]1CN(C)Cc1ccc(C(=O)Nc2ccccc2N)cc1 | -20 | 1 | 30

Screening results deposited in PubChem BioAssay by Broad Institute.
